Laboratory results as given in article PMC3269312 (International journal of inorganic chemistry, 2011).

Assays:
[1] = test system: ct-DNA; conditions: cited from earlier work
[2] = test system: ct-DNA; experiment: Fluorescence competition experiment with ethidium bromide; assay type: binding, calf
In short: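 Ethidium bromide is pre-bound to calf-thymus DNA, and the intercalated adduct is excited near 520 nm. Test compound is added as quencher, and the loss of adduct emission is followed. Relative fluorescence (F0/F) is plotted against quencher concentration per the Stern-Volmer equation, giving the quenching constant.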

Compound | KEB, binding constant of EB to DNA [1] [M⁻¹] | KSV, Stern-Volmer quenching constant ([2]; EB-DNA adduct, λex = 520 nm, [EB] = 0.33 μM, [DNA] = 10 μM, 298 K) | apparent binding constant (Kapp) with ct-DNA ([2]; from [complex] at 50% of initial EB-DNA fluorescence, KEB = 1.2 × 10^6 M^−1) [M⁻¹]
CC[n+]1c(-c2ccccc2)c2cc(N)ccc2c2ccc(N)cc21 [EB, ethidium bromide] | 1.2e+06 |  | 
Zn(acnTSC)2Cl2 [Complex 1] |  | (7.48 ± 0.29) × 10^3 M^−1 | 3530
